Molecules are shown by their SMILES. The source made the active and inactive calls. The calls are words filed in the database; no cut-off is given here.

The species named for the first assay is Canis familiaris. The experiment in a line: Efficacy against histamine stimulation was determined in dog. It is filed as functional. To be noted: Canis lupus familiaris. The essentials: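 Gastric pouch dogs fasted 18 h with water, baseline from two 15-min samples. Drug in 0.9% saline given by oral gavage 30 min before histamine diphosphate (64 μg/kg base, sc). Samples collected at 15-min intervals and acid titrated to pH 7.0 with 0.1 N NaOH. Total acid output summed over 1 h, percent inhibition vs the same dog's saline run, runs ≥3 days apart.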
With `CN/C(=C\[N+](=O)[O-])NCCSCc1ccc(CN(C)C)o1` [RANITIDINE], the ED50 is 0.93 mg/kg.
`O=S1(=O)N=C(NCCCOc2cccc(CN3CCCCC3)c2)c2cscc21` showed an ED50 of 0.35 mg/kg.

In the next assay the test system is Rattus norvegicus. Description: In vivo inhibitory activity against basal acid secretion in pylorus-ligated rat was determined at a dose of 4 mg/kg. It is filed as functional.
Conditions: not given
An outline of the steps: (§1)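 Male SD/CD rats (190–260 g), fasted 24 h with water, groups of 10. Pylorus ligated under methohexital (40 mg/kg). Drug in 0.25% aqueous methylcellulose given intraduodenally (1 mL/kg) right after ligation. Killed 4 h later. Gastric juice volume × acid concentration (titration to pH 7.0 with 0.1 N NaOH) gives total acid output, expressed as percent inhibition vs vehicle controls.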
`O=S1(=O)N=C(NCCCOc2cccc(CN3CC=CCC3)c2)c2cscc21`: the Total acid output worked out at 18%.
On to `Cl.O=S1(=O)N=C(NCCCOc2cccc(CN3CCCC3)c2)c2cscc21`, for which the Total acid output was 19%.
On the same count and under the same terms, with `CCCN(CCC)Cc1cccc(OCCCNC2=NS(=O)(=O)c3cscc32)c1.Cl` the figure was 16%; with `N=C(N)Nc1nc(CSCCNC2=NS(=O)(=O)c3cscc32)cs1`, 83%.
Same read-out and setting: the same measure for `O=Cc1cccc(OCCCNC2=NS(=O)(=O)c3cscc32)c1`: 89%.

In the next assay the test system is Rattus norvegicus. Description: In vivo inhibitory activity against basal acid secretion in pylorus-ligated rat was determined at a dose of 8 mg/kg. The format is functional.
Conditions: not given
The essentials:
as §1
The compound `O=S1(=O)N=C(NCCCOc2ccc(CN3CCCCC3)cc2)c2cscc21` showed a Total acid output of 21%.
Same read-out and setting: the same measure for `Cl.NS(=O)(=O)c1cscc1C(=O)NCCCOc1cccc(CN2CCCCC2)c1.O`: 36%; for `Cc1[nH]cnc1CSCCNC1=NS(=O)(=O)c2cscc21`: 87%.
The same measure, in the same setting: the same measure for `O=S1(=O)N=C(NCCCOc2cccc(CN3CCCCC3)c2)c2sccc21`: 12%; for `NS(=O)(=O)c1cscc1C(=O)NCCCOc1cccc(C=O)c1`: 94%; for `O=C(c1cccc(OCCCNC2=NS(=O)(=O)c3cscc32)c1)N1CCCCC1`: 94%.
Same read-out and setting: with `O=S1(=O)N=C(NCCCOc2cccc(CN3CCCCC3)c2)c2cscc21` the figure was 16%.

The next assay has as its system Rattus norvegicus. The experiment in a line: In vivo inhibitory activity against basal acid secretion in pylorus-ligated rat was determined at a dose of 4 mg/kg; Inactive.
Conditions: not given
For the compound `O=Cc1cccc(OCCCNC2=NS(=O)(=O)c3cscc32)c1`, the result was inactive.

The record behind these values is ChEMBL document CHEMBL1124167, “Syntheses and gastric acid antisecretory properties of the H2-receptor antagonist. N-[3-[3-(1-piperidinylmethyl)phenoxy]propyl]thieno[3,4-d]isot hiazol-3-amine 1,1-dioxide and related derivatives” (J Med Chem, 1988).
